In the array DNA melting data of Ke et al. (doi:10.1101/2024.01.08.574731) one finds folding enthalpy and Tm data, which are given here for 30 sequences.

A short description of data set [1]: folding enthalpy; higher = less favourable; fluorescence melt of hairpins on a sequencing array, two-state fit. To be noted: sodium 0.088 M. A digest of the protocol:
(§1)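 On a sequenced MiSeq flow cell, library hairpins with annealed Cy3 and quencher oligos were imaged for Cy3 fluorescence in 2.5 °C steps up to 60 °C, in 50 mM Na-HEPES pH 8.0, 25 mM NaCl. Normalisation used pre-quench Cy3 and control constructs. Bootstrapped two-state fits gave melting temperature and folding enthalpy, combined by inverse variance across four replicates and with fitted temperatures raised by 9.35 °C to match UV melts.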

A short description of data set [2]: melting temperature; fluorescence melt of hairpins on a sequencing array, two-state fit, raised by 9.35 °C to match UV melts. The note with it: sodium 0.088 M. The method in brief:
as §1

On to GTTCGCGAAAGCGTGAAC ((((((....)))..))), for which the folding enthalpy in data set [1] was -54.5 kJ/mol. In data set [2], the Tm is 40.5 °C.
For GCATTCCGAAAGGAGTGC (((.(((....))).))) the same measures were -167 kJ/mol and 58.4 °C.
The like results for GATCGTTTGGACGATC ((((((....)))))) were, in that order, -186 kJ/mol and 56.3 °C.
As to GTCGAACGAAAGTTGAC (((.(((....)))))), the folding enthalpy in data set [1] was -97.9 kJ/mol. For the same sequence, in data set [2], the Tm is 46.3 °C.
For GGCCGTGGAAACGCGGTC (.(((.(....).))).) the same measures were -127 kJ/mol and 52.5 °C.
As for GCGCTTACGAAAGTACGC (((..(((....)))))), the folding enthalpy in data set [1] is -89.7 kJ/mol. Also, the Tm in data set [2] was found to be 46.2 °C.
For GGGATGCGAAAGCAACCC (((.(((....))).))) the same measures were -102 kJ/mol and 63.6 °C.
The like results for GATGCTGGAAACGGCATC (((((.(....).))))) were, in that order, -185 kJ/mol and 54.3 °C.
For GATCCATCGTGGATC ((((((...)))))) the same measures were -154 kJ/mol and 50.8 °C.
In the case of GTCTGATCGAAAGATGAC (((..(((....)))))), in data set [1], the folding enthalpy is -82.9 kJ/mol. The Tm in data set [2] is 30.1 °C.
For GAAGACGCGAAAGCGTTC (((..(((....)))))) the same measures were -31.4 kJ/mol and 32.1 °C.
The like results for GCGGGTACCCGC ((((....)))) were, in that order, -143 kJ/mol and 67.7 °C.
For GTCTGGGAAACCAGAC ((((((....)))))) the same measures were -160 kJ/mol and 58.3 °C.
Take GTCATTGGAAACAGTGAC ((((.((....)).)))): in data set [1], the folding enthalpy is -141 kJ/mol. In addition, the Tm in data set [2] was determined as 43.9 °C.
The like results for GATCAGTGACCTGATC ((((((....)))))) were, in that order, -126 kJ/mol and 48.7 °C.
For GACGGTGGAAACACTGTC (((.(((....))).))) the same measures were -192 kJ/mol and 52.1 °C.
For GAGGACGAAAGTCACCTC ((((((....)))..))) the same measures were -54.1 kJ/mol and 36.2 °C.
With GCGTGTCGAAAGACTCGC (((.(((....))).))), the folding enthalpy in data set [1] was -189 kJ/mol. Also, the Tm in data set [2] is 63.9 °C.
The like results for GGCACTGGAAACAGCACC ((..(((....)))..)) were, in that order, -41.6 kJ/mol and 23.5 °C.
The like results for GCTTTCCGAAAGGAGAGC (((.(((....))).))) were, in that order, -162 kJ/mol and 54.8 °C.
Turning to GACCGCGAAAGCGTGTC ((((((....))).))), the folding enthalpy in data set [1] was -88.5 kJ/mol. Moreover, in data set [2], the Tm worked out at 63.5 °C.
The like results for GGCAATGGAAACATTGTC (.(((((....))))).) were, in that order, -140 kJ/mol and 48.4 °C.
In the case of GGATGCGGAAACACATCC (((((.(....).))))), the folding enthalpy in data set [1] is -185 kJ/mol. The Tm in data set [2] stood at 47.9 °C.
For GATCTCGCAGGAGATC ((((((....)))))) the same measures were -212 kJ/mol and 57.5 °C.
The like results for GTCGAAGAAATTCGAC ((((((....)))))) were, in that order, -149 kJ/mol and 56.2 °C.
For GATCTCCAAAGAGATC ((((((....)))))) the same measures were -149 kJ/mol and 52.5 °C.
With GGAAGTCGAAAGACATCC (((.(((....))).))), in data set [1], the folding enthalpy is -105 kJ/mol. Also, the Tm in data set [2] was 48.2 °C.
For GGTATCGAAAGATCCACC ((((((....)))..))) the same measures were -61.3 kJ/mol and 31.8 °C.
The like results for GTCACTGCGAAAGCAGAC (((..(((....)))))) were, in that order, -31.4 kJ/mol and 28.5 °C.
For GATCAGTACTCTGATC ((((((....)))))) the same measures were -182 kJ/mol and 50.4 °C.
